Tn6 DDE FP – inhibitors of Tn6 peptide binding to fibrin DD(E), primary screen, biochemical, fluorescence polarization, human fibrin, Tn6 probe | Fibrinogen beta chain (Homo sapiens), P02675 | Fibrin DD(E) TRITC-Tn6 fluorescence polarization displacement | inhibition, % at 8.3 µM | 370,000 compounds, 0.21% hits;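 active means inhibition above a per-campaign cutoff: mean of compounds within control limits plus 3 SD, cut at about 15% in these data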;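 further: 0% = median of all compound wells on the plate and 100% = blocking peptide control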
Tn7 DDE FP – inhibitors of Tn7 peptide binding to fibrin DD(E), primary screen, biochemical, fluorescence polarization, human fibrin, Tn7 probe; 370,000 compounds, 0.13% hits; AID 720508, 2013; Fibrinogen beta chain (Homo sapiens), P02675; FP displacement of FITC-Tn7 peptide from fibrin DD(E); 0% = median of compound wells per plate; inhibition, % at 8.3 µM;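 active means inhibition above the mean of compounds falling within the control limits plus 3 SD of them, cut at about 14% in these data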;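 further: 0% = plate median of compound wells and 100% = 10 µM Aha-Tn7 peptide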
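Also added: labelled Tn7 tracer, 0.1 µM; Assay system: human fibrin DD(E) protein; Amount: 2 µM fibrin DD(E); Schedule: 10 min compound pre-incubation, 3 h probe incubation at room temperature; Repeats: one replicate per compound; Read-out basis: percent inhibition; Measured by: fluorescence polarization of the labelled Tn7 tracer.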
PLC-gamma1 inh – PLC-gamma1 enzyme inhibitors, primary screen, biochemical, fluorescence, purified enzyme; 1-phosphatidylinositol 4,5-bisphosphate phosphodiesterase gamma-1 (Homo sapiens), P19174; fluorogenic substrate; inhibition, % at 12.2 µM; 370,000 compounds, 0.84% hits; in the data active means inhibition above about 9.5%
NRP1-CendR mod – modulators of CendR peptide binding to NRP-1, primary screen, biochemical, fluorescence polarization, uHTS; Neuropilin-1 (Homo sapiens), O14786; FAM-RPARPAR peptide binding to NRP-1; inhibition, % at 25 µM; 360,000 compounds, 0.85% hits; AID 602438, 2012;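 active means inhibition or corrected inhibition above about 18%, plus a signal ratio from 0.5 to 1.5, limit read from the data, passing the limit was not always enough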
PLCb3 inh – human PLC-beta3 inhibitors, primary screen, biochemical, fluorescence; inhibition, % at 12.2 µM; Purified PLC-beta3, fluorogenic substrate; 1-phosphatidylinositol 4,5-bisphosphate phosphodiesterase beta-3 (Homo sapiens), Q01970; 370,000 compounds, 0.18% hits; AID 720704, 2013; in the data active means inhibition above about 11%;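 further: 0% = median of compound wells on plate and 100% = full blocker control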
KLK7 zymogen act – proKLK7 zymogen activators, primary screen, biochemical, fluorescence intensity; Kallikrein-7 (Homo sapiens), P49862; purified proKLK7, EDANS-DABCYL substrate fluorescence; 100% is mature enzyme control, 0% vehicle; activation, % at 7 µM; 370,000 compounds, 0.9% hits; AID 652039, 2013;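 active means activation above the mean of all tested compounds plus 3 SD, computed per campaign excluding outliers beyond control limits, cut at about 13% in these data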
Target sequence (P49862 whole entry, looked up): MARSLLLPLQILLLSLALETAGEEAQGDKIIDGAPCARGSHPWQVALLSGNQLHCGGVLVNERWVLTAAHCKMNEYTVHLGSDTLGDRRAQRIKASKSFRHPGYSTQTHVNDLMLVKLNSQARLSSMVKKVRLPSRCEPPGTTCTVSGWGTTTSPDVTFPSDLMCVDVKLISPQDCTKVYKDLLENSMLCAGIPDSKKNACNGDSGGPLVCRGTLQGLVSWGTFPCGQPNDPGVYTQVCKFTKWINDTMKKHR
Active calls of the source: *; / = not tested or not shown. Compounds with a hit are over-represented: about 3% of the library has one in this group of screens.

SMILES	Tn6 DDE FP	Tn7 DDE FP	PLC-gamma1 inh	NRP1-CendR mod	PLCb3 inh	KLK7 zymogen act
COc1ccc(CCNC(=O)c2ccc(N(C)S(=O)(=O)c3ccc(C)cc3)cc2)cc1	6.8	-0.6	1.0	21.4*	-4.8	-0.3
O=C(COCc1ccccc1)N1CC[C@H]2[C@H](CCCN2Cc2cc(F)cc(F)c2)C1	5.5	6.8	-1.9	/	0.1	0.4
COC(=O)[C@]12C[C@H](CC(=O)N3CCN(C(=O)c4ccco4)CC3)C(=O)N(Cc3ccc4c(c3)OCO4)C1=C[C@H](C(C)C)O[C@@H]2C1CC1	-0.7	1.7	-0.6	/	-1.1	-0.2
COC(=O)[C@H](CC(C)C)N(CCCc1cn(Cc2ccc(C)cc2)nn1)S(=O)(=O)c1ccc(F)cc1Br	-2.0	3.1	0.7	/	0.5	0.3
Cc1ccc(CSc2nnc(-c3cc(-c4ccc(C)cc4)n[nH]3)n2N)cc1	-6.8	-3.7	-0.1	/	4.6	-0.8
CC(C)C[C@H]1COCCS(=O)(=O)N1Cc1ccccc1F	1.4	-7.9	1.6	25.3*	-0.9	-0.5
COc1ccc(C2C(C#N)=C(N)OC3=C2C(=O)CC(C)(C)C3)c([N+](=O)[O-])c1OC (stereo unspecified)	-1.8	-7.9	-45.3	7.0	-66.3	-0.2
COc1cc2c3nnc(-c4ccc(F)cc4)c-3cn(Cc3ccc(C)cc3)c2cc1OC	5.1	-0.9	-270.9	141.3	-321.9	-31.1
Cc1cccc(-c2cccc3c4c([nH]c23)[C@@H]2C[C@H](N(C)C(=O)NC3CCCCC3)[C@H]([C@H](C)O)C(=O)N2CC4)c1	3.2	-2.1	-31.3	/	-43.6	-2.3
CCOC(=O)c1ccc(N2C(=O)CC(Sc3nnc(C)s3)C2=O)cc1 (stereo unspecified)	0.3	-2.9	1.4	34.9*	0.2	0.0
O=C(NC1(C(F)(F)F)NC(=O)N(Cc2ccccc2)C1=O)c1cccnc1 (stereo unspecified)	2.9	2.9	4.2	40.7*	1.5	0.9
O=C(NCc1ccc(Cl)cc1)C1CCCN(c2ncccn2)C1 (stereo unspecified)	4.7	-1.1	-5.0	/	-5.8	-0.1
COc1ccc(OC)c(Nc2nc3nonc3nc2N2CCCCC2)c1	-3.4	3.8	1.9	49.1*	5.5	-0.1
COC(=O)CN(Cc1cn(Cc2ccccc2)nn1)S(=O)(=O)c1ccccc1Br	3.0	-2.1	2.0	/	6.7	0.8
O=C(Cc1ccccc1)NCC(=O)N1CCN(c2ccc(F)cc2)CC1	-6.1	-6.8	-0.2	25.9*	2.7	0.7
COc1ccccc1N1CCN(C(c2cccs2)C(C)NC(=O)c2ccco2)CC1 (stereo unspecified)	0.8	-4.6	2.5	-3.9	-5.7	0.4
O=C(O)c1[nH]c2ccccc2c1C(c1ccccc1)c1c(C(=O)O)[nH]c2ccccc12	12.0	3.2	4.2	-117.2	-5.6	-0.1
C=CCN(Cc1ccc2c(c1)OCO2)C(C#CC1CC1)C(C)C (stereo unspecified)	-2.5	-6.6	1.1	/	-0.3	-0.1
Cc1ccc2c(c1)-c1c(cnn1CC(=O)NCCc1ccc(Cl)cc1)CO2	-3.4	7.9	-0.2	/	0.1	0.5
COc1ccc(N2CCCC2)c(NC(=O)c2ccc(Br)o2)c1	-3.5	9.4	-66.1	61.1*	-101.9	0.6
COC(=O)C1CN(Cc2ccccc2)CCS(=O)(=O)N1Cc1ccc(C)cc1 (stereo unspecified)	7.0	0.7	-1.1	/	1.4	0.1
Cc1ccccc1S(=O)(=O)Cc1ccc(C(=O)NCc2cccnc2)o1	-2.4	-3.2	-0.2	49.0*	-5.7	-0.5
CCOC(=O)c1c2c(n(-c3ccc(OC)cc3)c1C)C(=O)C(=O)c1ccccc1-2	/	/	/	34.3*	/	/
CC(=O)[C@@]1(O)Cc2c(O)c3c(c(O)c2[C@H](O[C@H]2C[C@H](N)[C@H](O)[C@H](C)O2)C1)C(=O)c1ccccc1C3=O	197.8*	51.3*	-151.9	141.4	-218.6	-0.6
CCCCNC(=S)N1CCn2cccc2C1c1ccccc1 (stereo unspecified)	9.6	-1.7	-5.0	27.1*	-7.7	1.0
SMILES	Tn6 DDE FP	Tn7 DDE FP	PLC-gamma1 inh	NRP1-CendR mod	PLCb3 inh	KLK7 zymogen act
CCN(CC)CCN1CCN(c2cnc(C)cn2)CC1	1.6	-11.4	-14.2	22.9*	-18.2	0.3
CCN(CC)C(=O)C1=C(C)N(CCC2=CCCCC2)C(=O)C(CC(=O)NCC2CCCCC2)C1 (stereo unspecified)	5.9	2.7	0.3	-4.9	3.8	-0.4
Cc1cc(=S)cc(C)n1CCCO	-3.6	1.4	-3.2	31.7*	-0.1	0.0
O=C(NC1CCCCN(Cc2cccc(C(F)(F)F)c2)C1=O)c1c(F)cccc1F (stereo unspecified)	-11.8	5.9	-0.6	/	0.7	0.2
CCN(CC)CCNC(=O)c1ccc(NC(=O)c2cccc(S(=O)(=O)N3c4ccccc4CC3C)c2)cc1 (stereo unspecified)	-10.1	-0.4	0.9	29.5*	-13.3	0.3
CCCCCCC(=O)NC1CCCCN(Cc2ccccc2C)C1=O (stereo unspecified)	1.0	9.3	7.1	/	0.9	0.7
Cc1cc(N2CCOCC2)c2c(N)cc(C)c(C)c2n1	-7.3	-3.1	-12.5	22.4*	-14.5	0.4
Oc1cc(Nc2ccccc2)cc2cccnc12	5.2	1.6	-11.6	-4.5	-8.0	-0.3
COC(=O)c1cc(-c2ccccc2)c(=O)n2c1CCC2	3.4	1.2	-4.4	/	-1.9	0.0
Cc1cccc(NC(=O)C2CC(O)CN2C(=O)OCc2ccccc2)c1 (stereo unspecified)	6.4	-3.5	2.0	5.3	1.6	-0.7
C=CCNC(=O)CN(C(=O)c1csc2ccc(Cl)cc12)c1cccc(Br)c1	4.6	2.4	1.9	/	2.5	0.1
CCc1[nH]nc2c1C(C(C)C)C(C#N)=C(N)O2 (stereo unspecified)	1.9	3.7	-3.4	20.6*	-1.1	-0.2
Fc1cc(Cl)ccc1Nc1nc(NCc2ccccc2)nc2ccsc12	-0.7	2.1	-5.6	26.1*	-9.5	-0.6
CCCN1CCC(=O)N([C@H](COc2ccccc2)CC(C)C)CC1	-1.4	7.9	0.6	28.3*	2.0	-0.4
COc1cc2cc(CN(Cc3nnnn3Cc3ccco3)C3CCCCC3)c(=O)[nH]c2cc1OC	-4.9	0.0	-283.7	-54.2	-318.9	12.8*
Cn1c(SCc2c(Cl)cccc2Cl)nnc1-c1cccs1	2.8	8.2	11.2*	3.7	-4.5	0.7

Screens from PubChem BioAssay.
